≈ marks a conversion by molar mass, not a printed value. Calls of active or inactive are those of the source. The calls are words filed in the database; no cut-off is given here.
Legend:
[1] = tested on: Candida albicans; test: Antifungal activity against Candida albicans ATCC 10231 at 7.8 ug/mL incubated for 1 hr by propidium iodide staining-based fluorescence microscopic method; format: functional
Method in brief: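 C. albicans ATCC 10231 grown overnight in YPD broth at 35 °C with shaking at 200 rpm, then transferred to RPMI 1640. Cells were exposed to drug and stained with propidium iodide, which enters only cells with compromised membranes. Uptake was judged by fluorescence microscopy against an untreated control.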

[2] = tested on: Candida albicans; test: Antifungal activity against itraconazole and fluconazole susceptible Candida albicans ATCC MYA-2876 after 48 hrs by broth dilution method; format: functional
[3] = tested on: Candida parapsilosis; test: Antifungal activity against Candida parapsilosis ATCC 22019 after 48 hrs by broth dilution method; format: functional
[4] = tested on: Nakaseomyces glabratus; test: Antifungal activity against Candida glabrata ATCC 2001 after 48 hrs by broth dilution method; format: functional, CBS 138
[5] = tested on: Candida albicans; test: Antifungal activity against itraconazole and fluconazole susceptible Candida albicans ATCC MYA-2310 after 48 hrs by broth dilution method; format: functional
[6] = tested on: Candida albicans; test: Inhibition of 14alpha-demethylase in Candida albicans ATCC 10231 assessed as ergosterol levels at […] by GC-MS analysis; parameters: scale not given: the % may be the effect or the level left
[7] = tested on: Pichia kudriavzevii; test: Antifungal activity against Candida krusei ATCC 6258 after 48 hrs by broth dilution method; format: functional
Method in brief: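 Yeasts tested per CLSI M27-A3 with minor changes. An overnight YPD culture (35 °C, 200 rpm) was adjusted to OD600 0.12 and diluted in MOPS-buffered RPMI 1640 (pH 7.0) to a final 1–2 × 10^3 CFU/mL. Compounds 0.015–31.3 µg/mL, DMSO <1.25%.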

[8] = tested on: Candida albicans; test: Antifungal activity against Candida albicans ATCC 64124 after 48 hrs by broth dilution method; format: functional
Method in brief: (§1)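 CLSI M27-A3 broth microdilution with minor modifications. Overnight YPD culture grown at 35 °C, 200 rpm, adjusted to OD600 0.12, diluted in RPMI 1640 buffered to pH 7.0 with 0.165 M MOPS to a final 1–2 × 10^3 CFU/mL. Test compounds at 0.015–31.3 µg/mL, 48 h at 35 °C, DMSO <1.25%. […] Triplicate.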

[9] = tested on: Candida albicans; test: Inhibition of 14alpha-demethylase in Candida albicans ATCC 10231 assessed as 14alpha-methyl ergosta-8,24(28)-dien-3beta,6alpha-diol levels at […] by GC-MS analysis; parameters: scale not given: the % may be the effect or the level left
[10] = Aqueous solubility of the compound; format: physicochemical; settings: buffer
[11] = Solubility of the compound in DMSO; format: physicochemical
[12] = tested on: Candida albicans; test: Antifungal activity against itraconazole and fluconazole resistant Candida albicans ATCC 90819 after 48 hrs by broth dilution method; format: functional; method in brief: as §1
[13] = tested on: Candida albicans; test: Antifungal activity against Candida albicans ATCC 10231 at […] ug/mL incubated for 1 hr by propidium iodide staining-based fluorescence microscopic method; format: functional
[14] = tested on: Candida albicans; test: Antifungal activity against itraconazole and fluconazole resistant Candida albicans ATCC MYA-1237 after 48 hrs by broth dilution method; format: functional; method in brief: as §1
[15] = tested on: Candida albicans; test: Antibiofilm activity against voriconazole resistant Candida albicans ATCC 64124 sessile cells incubated for 24 hrs by XTT reduction assay; format: functional; settings: ATCC 64124, 24 h
Method in brief: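 Strain B grown overnight in YPD broth at 35 °C, diluted to OD600 0.1 (~10^6 CFU/mL), then grown statically for 24 h at 37 °C to form biofilm. Washed with PBS, then drug in RPMI 1640 at 0.12–62.5 µg/mL for 24 h at 37 °C. Read-out: XTT 0.5 mg/mL with menadione 1 µM, 2 h, A490. SMIC50/SMIC80 are 50%/80% decreases versus drug-free biofilm. Duplicate.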

[16] = tested on: Candida albicans; test: Inhibition of 14alpha-demethylase in Candida albicans ATCC 10231 assessed as eburicol levels at 0.12 ug/mL by GC-MS analysis; parameters: scale not given: the % may be the effect or the level left
Method in brief: (§2)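 Sterols were extracted from treated C. albicans ATCC 10231 (strain A) cells and profiled by GC-MS. Each sterol (lanosterol, ergosterol, eburicol, 14α-methyl ergosta-8,24(28)-diene-3β,6α-diol) is reported as a percentage of the sterol composition. A DMSO-treated culture served as the no-drug comparison.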

[17] = tested on: Candida albicans; test: Fungistatic activity against Candida albicans ATCC 10231 at 1 to 4 times MIC incubated for 24 hrs by time kill assay; format: functional
Method in brief: (§3)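 Overnight YPD cultures diluted in RPMI 1640 to an inoculum of 1–4 × 10^5 CFU/mL. […] Final volume 4 mL, 35 °C, 200 rpm, 24 h. Sampled at 0, 3, 6, 9, 12 and 24 h, serially diluted and plated on PDA. Colonies counted after 48 h (24 h for strain A). Detection limit 100 CFU/mL. Duplicate.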

[18] = tested on: Candida albicans; test: Inhibition of 14alpha-demethylase in Candida albicans ATCC 10231 assessed as total sterol levels at 0.12 ug/mL by GC-MS analysis; parameters: scale not given: the % may be the effect or the level left
[19] = tested on: Nakaseomyces glabratus; test: Fungistatic activity against Candida glabrata ATCC 2001 at 4 times MIC incubated for 24 hrs by time kill assay; format: functional; settings: CBS 138; method in brief: as §3
[20] = tested on: Candida albicans; test: Antifungal activity against itraconazole and fluconazole resistant Candida albicans ATCC MYA-1003 after 48 hrs by broth dilution method; format: functional; method in brief: as §1
[21] = tested on: Aspergillus terreus; test: Antifungal activity against Aspergillus terreus ATCC MYA-3633 after 48 hrs by broth dilution method; format: functional
Method in brief: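 Molds tested per CLSI M38-A2. Spores were harvested from sporulating PDA cultures by filtering through glass wool and counted on a hemocytometer. Serial dilutions (0.03–31.3 µg/mL) were made in RPMI 1640 buffered to pH 7.0 with 0.165 M MOPS, final inoculum 5 × 10^5 CFU/mL.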

[22] = tested on: Candida parapsilosis; test: Fungistatic activity against Candida parapsilosis ATCC 22019 at 1 to 4 times MIC incubated for 24 hrs by time kill assay; format: functional; method in brief: as §3
[23] = tested on: Aspergillus nidulans; test: Antifungal activity against Aspergillus nidulans ATCC 38163 after 48 hrs by broth dilution method; format: functional
Method in brief: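 A. nidulans run per CLSI M38-A2. PDA spores were filtered through glass wool and counted by hemocytometer. Test range 0.03–31.3 µg/mL in MOPS-buffered RPMI 1640 (pH 7.0), final 5 × 10^5 CFU/mL.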

[24] = tested on: Candida albicans; test: Inhibition of 14alpha-demethylase in Candida albicans ATCC 10231 assessed as ergosterol levels at 0.12 ug/mL by GC-MS analysis; parameters: scale not given: the % may be the effect or the level left; method in brief: as §2
[25] = tested on: Candida parapsilosis; test: Antifungal activity against Candida parapsilosis ATCC 22019 after 48 hrs in the presence of 10% FBS by broth dilution method; format: functional; settings: Lodderomyces parapsilosis, ATCC 22019, 48 h
[26] = tested on: Candida albicans; test: Inhibition of 14alpha-demethylase in Candida albicans ATCC 10231 assessed as 14alpha-methyl ergosta-8,24(28)-dien-3beta,6alpha-diol levels at 0.12 ug/mL by GC-MS analysis; parameters: scale not given: the % may be the effect or the level left; method in brief: as §2
[27] = tested on: Candida albicans; test: Inhibition of 14alpha-demethylase in Candida albicans ATCC 10231 assessed as lanosterol levels at 0.12 ug/mL by GC-MS analysis; parameters: scale not given: the % may be the effect or the level left; method in brief: as §2
[28] = tested on: Aspergillus nidulans; test: Antifungal activity against Aspergillus nidulans ATCC 38163 after 48 hrs in the presence of 10% FBS by broth dilution method; format: functional; settings: ATCC 38163, 48 h

With `OC(Cn1cncn1)(Cn1cncn1)c1ccc(F)cc1F` [FLUCONAZOLE] the Activity [1] was “inactive”, the “MIC=<50” value [2] was 50.9 µM (≈ 15.6 µg/mL) and the “MIC=<50” value [3] was 6.4 µM (≈ 1.96 µg/mL). For the same compound, the “MIC=<50” value [4] was >102.2 µM, the “MIC=<50” value [5] was >408.1 µM and the Activity [6] was 95.9%. For the same compound, the “MIC=<50” value [7] was >102.2 µM, the “MIC=<50” value [8] was >408.1 µM and the Activity [9] was 4.1%. The solubility [10] was “Soluble”, the solubility [11] was “Soluble” and the “MIC=<50” value [12] was >408.1 µM.

For `CCCCCCCCCCCCCCOC[C@H]1O[C@H](O[C@@H]2[C@@H](O)[C@H](O[C@H]3O[C@H](CN)[C@@H](O)[C@H](O)[C@H]3N)[C@@H](N)C[C@H]2N)[C@H](O)[C@@H](N)[C@@H]1O`, the Activity [13] was “Active”.

With `C[C@@H](c1ncncc1F)[C@](O)(Cn1cncn1)c1ccc(F)cc1F` [VORICONAZOLE] the “MIC=<50” value [14] was 22.3 µM (≈ 7.79 µg/mL), the MIC50 [15] was 62.5 µg/mL (≈ 179 µM) and the MIC80 [15] was 62.5 µg/mL (≈ 179 µM). For the same compound, the Activity [16] was 2.14%, the “MIC=<50” value [2] was 5.6 µM (≈ 1.96 µg/mL) and the “MIC=<50” value [3] was <0.06 µM. The Activity [17] was “Active”, the “MIC=<50” value [4] was 0.17 µM (≈ 0.0594 µg/mL) and the Activity [18] was 1.56 to 2.79%. For the same compound, the “MIC=<50” value [5] was 2.8 µM (≈ 0.978 µg/mL), the Activity [19] was “Active” and the “MIC=<50” value [20] was 5.6 µM (≈ 1.96 µg/mL). For the same compound, the “MIC=<50” value [7] was 0.34 µM (≈ 0.119 µg/mL), the “MIC=<50” value [21] was 0.34 µM (≈ 0.119 µg/mL) and the Activity [22] was “Active”. For the same compound, the “MIC=<50” value [8] was 11.2 µM (≈ 3.91 µg/mL), the “MIC=<50” value [23] was 0.34 µM (≈ 0.119 µg/mL) and the Activity [24] was 64.9%. It also gave an MIC [25] of 0.015 µg/mL, an Activity [26] of 10.1% and an Activity [27] of 18.5%. The “MIC=<50” value [12] was 5.6 µM (≈ 1.96 µg/mL) and the MIC [28] was 0.12 µg/mL.

From ChEMBL document CHEMBL4024783, “Alkylated Piperazines and Piperazine-Azole Hybrids as Antifungal Agents” (J Med Chem, 2018)
